# Data reported in ChEMBL document CHEMBL4689842, “EUbOPEN Chemogenomics Library wave 1” (2021).
# Test system: HEK-293T
# Assay: Multiplex assay against HEK293T;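 for Population Tubulin-Different-Phenotype (%): share of the cells with healthy nuclei that show this phenotype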
# Format: toxicity, cell-based
# Settings: human
# How it was run: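 Live cells were stained at seeding with Hoechst33342, BioTracker Green Microtubule Cytoskeleton Dye, MitoTracker Red and Annexin V Alexa Fluor 680. Following compound addition, they were imaged on a CQ1 microscope at 37°C and 5% CO2 and gated by CellPathfinder machine learning into Hoechst high-intensity objects or normal cells, with normal cells split into healthy, pyknosed or fragmented nuclei and pyknosed cells into mitotic or apoptotic. Tubulin, mitochondrial-mass and membrane-permeability phenotypes are per cents of healthy-nucleus cells.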
# [1] = 12 h, 1 µM, compound concentration 1 uM, replicate 1
# [2] = 12 h, 1 µM, compound concentration 1 uM, replicate 2
# [3] = 12 h, 10 µM, compound concentration 10 uM, replicate 1
# [4] = 12 h, 10 µM, compound concentration 10 uM, replicate 2
# [5] = 24 h, 1 µM, compound concentration 1 uM, replicate 1
# [6] = 24 h, 1 µM, compound concentration 1 uM, replicate 2
# [7] = 24 h, 10 µM, compound concentration 10 uM, replicate 1
# [8] = 24 h, 10 µM, compound concentration 10 uM, replicate 2
smiles,measurement,setting,value
CCc1cccc(CC)c1NC(=O)c1nn(C)c2c1CCc1cnc(Nc3ccc(N4CCN(C)CC4)cc3OC)nc1-2,Population Apoptotic (%),[1],27%
same,Population Fragmented Nuclei (%),[1],14%
same,Population Healthy Nuclei (%),[1],18%
same,Population Hoechst High Intensity Objects (%),[1],18%
same,Population Membrane Permeable-Phenotype (%),[1],11%
same,Population Mitochondria Different-Phenotype (%),[1],32%
same,Population Mitotic Cells (%),[1],72%
same,Population Normal (%),[1],81%
same,Population Pyknosed Nuclei (%),[1],67%
same,Population Tubulin-Different-Phenotype (%),[1],75%
same,Total Cell Count,[1],690
same,Population Apoptotic (%),[2],19%
same,Population Fragmented Nuclei (%),[2],2%
same,Population Healthy Nuclei (%),[2],54%
same,Population Hoechst High Intensity Objects (%),[2],7%
same,Population Membrane Permeable-Phenotype (%),[2],5%
same,Population Mitochondria Different-Phenotype (%),[2],69%
same,Population Mitotic Cells (%),[2],80%
same,Population Normal (%),[2],92%
same,Population Pyknosed Nuclei (%),[2],42%
same,Population Tubulin-Different-Phenotype (%),[2],97%
same,Total Cell Count,[2],922
same,Population Apoptotic (%),[3],19%
same,Population Fragmented Nuclei (%),[3],11%
same,Population Healthy Nuclei (%),[3],64%
same,Population Hoechst High Intensity Objects (%),[3],14%
same,Population Membrane Permeable-Phenotype (%),[3],13%
same,Population Mitochondria Different-Phenotype (%),[3],12%
same,Population Mitotic Cells (%),[3],80%
same,Population Normal (%),[3],85%
same,Population Pyknosed Nuclei (%),[3],24%
same,Population Tubulin-Different-Phenotype (%),[3],54%
same,Total Cell Count,[3],730
same,Population Apoptotic (%),[4],5%
same,Population Fragmented Nuclei (%),[4],3%
same,Population Healthy Nuclei (%),[4],89%
same,Population Hoechst High Intensity Objects (%),[4],2%
same,Population Membrane Permeable-Phenotype (%),[4],8%
same,Population Mitochondria Different-Phenotype (%),[4],24%
same,Population Mitotic Cells (%),[4],94%
same,Population Normal (%),[4],97%
same,Population Pyknosed Nuclei (%),[4],6%
same,Population Tubulin-Different-Phenotype (%),[4],57%
same,Total Cell Count,[4],1395
same,Population Apoptotic (%),[5],39%
same,Population Fragmented Nuclei (%),[5],18%
same,Population Healthy Nuclei (%),[5],17%
same,Population Hoechst High Intensity Objects (%),[5],13%
same,Population Membrane Permeable-Phenotype (%),[5],11%
same,Population Mitochondria Different-Phenotype (%),[5],41%
same,Population Mitotic Cells (%),[5],60%
same,Population Normal (%),[5],86%
same,Population Pyknosed Nuclei (%),[5],63%
same,Population Tubulin-Different-Phenotype (%),[5],68%
same,Total Cell Count,[5],683
same,Population Fragmented Nuclei (%),[6],3%
same,Population Healthy Nuclei (%),[6],27%
same,Population Hoechst High Intensity Objects (%),[6],12%
same,Population Membrane Permeable-Phenotype (%),[6],3%
same,Population Mitochondria Different-Phenotype (%),[6],92%
same,Population Normal (%),[6],87%
same,Population Pyknosed Nuclei (%),[6],68%
same,Population Tubulin-Different-Phenotype (%),[6],89%
same,Total Cell Count,[6],901
same,Population Apoptotic (%),[7],27%
same,Population Fragmented Nuclei (%),[7],11%
same,Population Healthy Nuclei (%),[7],77%
same,Population Hoechst High Intensity Objects (%),[7],8%
same,Population Membrane Permeable-Phenotype (%),[7],20%
same,Population Mitochondria Different-Phenotype (%),[7],9%
same,Population Mitotic Cells (%),[7],72%
same,Population Normal (%),[7],91%
same,Population Pyknosed Nuclei (%),[7],10%
same,Population Tubulin-Different-Phenotype (%),[7],65%
same,Total Cell Count,[7],803
same,Population Apoptotic (%),[8],11%
same,Population Fragmented Nuclei (%),[8],8%
same,Population Healthy Nuclei (%),[8],88%
same,Population Hoechst High Intensity Objects (%),[8],3%
same,Population Membrane Permeable-Phenotype (%),[8],13%
same,Population Mitotic Cells (%),[8],88%
same,Population Normal (%),[8],96%
same,Population Pyknosed Nuclei (%),[8],3%
same,Population Tubulin-Different-Phenotype (%),[8],62%
same,Total Cell Count,[8],1777
